This is an account of results in ChEMBL document CHEMBL1134049, “Antimitotic and cell growth inhibitory properties of combretastatin A-4-like ethers” (Bioorg Med Chem Lett, 2001).

By IC50 is commonly meant the concentration at which inhibition is half-maximal.

In one experiment the test system is L1210. As to the kind of experiment: Concentration required for 50% inhibition of L1210 murine leukemia cell growth in MTT assay. The note with it: Mus musculus. Type of experiment: functional, cell-based. For orientation: Tetrazolium assays rely on reduction of a dye to a coloured formazan, in cell work by metabolically active cells.
For another experiment, the system named is P388. The experiment can be described thus: Concentration required for 50% inhibition of P388 murine leukemia cell growth in MTT assay. Format: functional, cell-based. The conditions noted are these: Mus musculus.
Experiment [1] relates to K562. The experiment can be described thus: Concentration required for 50% inhibition of K562 human chronic myelogenous leukemia cell growth in MTT assay. Format: functional, cell-based. A digest of the protocol:
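K562 cells grown at 37 °C with compound for 5 days; growth read by MTT assay; IC50 taken as concentration giving 50% decrease in cell growth.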

Experiment [2] deals with K562. The experiment can be described thus: Effect upon G0-G1 phase of cell cycle relative to untreated control. Format: functional, Homo sapiens. Also on record: unit not given here.
Experiment [3] concerns K562. The experiment can be described thus: Effect upon G2 M phase of cell cycle relative to untreated control. Format: functional, Homo sapiens. Also on record: unit not given here.
For experiment [4], the system named is K562. The experiment can be described thus: Effect upon S phase of cell cycle relative to untreated control. Also on record: unit not given here. Format: functional, Homo sapiens.
For experiment [5], the target named is T1, Tubulin (Sus scrofa, UniProt P02554+P02550). As to the kind of experiment: Concentration required to cause 50% decrease in the binding of [3H]colchicine from purified porcine tubulin. Type of experiment: protein assay.
In experiment [6] the target is T1, Tubulin. The experiment can be described thus: Effect on tubulin binding and the concentration required to cause 50% decrease in tubulin assembly at 350 nm. Type of experiment: protein assay. A digest of the protocol: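 Tubulin assembly followed by increase in turbidity at 350 nm; IC50 is the concentration causing 50% decrease in assembly.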

In the experiment on L1210, `COc1ccc(-c2cc(OC)c(OC)c(OC)c2)cc1O` displayed a half-maximal inhibitory concentration (IC50) of more than 50000 nM.
`COc1ccc(CCc2cc(OC)c(OC)c(OC)c2)cc1O` came in with an IC50 in the experiment on P388 of 110 nM.
In the experiment on K562 [1], `COc1ccc(Nc2cc(OC)c(OC)c(OC)c2)cc1` returned an IC50 of 3000 nM.
With `COc1ccc(C(O)Cc2cc(OC)c(OC)c(OC)c2)cc1O` (centres undefined), the IC50 in the experiment with P388 stood at 33000 nM.
On to `COc1ccc(Oc2ccc(C)c(C)c2)cc1`, for which, in the experiment with K562 [1], the IC50 worked out at 24000 nM.
Take `COc1ccc(OCc2cc(OC)c(OC)c(OC)c2)cc1O`: the results for the IC50 in the experiment on K562 [1], on Tubulin [5] and at Tubulin [6] were 120 nM, 226000 nM and 22500 nM, respectively. The values for the Activity with K562 [2], in the experiment on K562 [3] and with K562 [4] were 3.8, 78.3 and 17.9, respectively.
As to `COc1ccc(Nc2cc(OC)c(OC)c(OC)c2)cc1O`, the IC50 with K562 [1] is 2600 nM; at Tubulin [5], 298000 nM; on Tubulin [6] it was more than 100000 nM. In addition, the Activity was 3.4 in the experiment with K562 [2], 87.2 in the experiment on K562 [3] and 9.4 with K562 [4].
`COc1ccc(OCc2cc(OC)c(OC)c(OC)c2)cc1C=O`: the IC50 in the experiment with K562 [1] stood at 170 nM; on Tubulin [5], 4000 nM; at Tubulin [6], 600 nM. The Activity is given as 9.1 in the experiment with K562 [2], 57.8 with K562 [3] and 33.1 with K562 [4].
With `COc1ccc(COc2cc(OC)c(OC)c(OC)c2)cc1OCC=O`, the IC50 with K562 [1] worked out at 2500 nM.
`COc1ccc(Oc2cc(OC)c(OC)c(OC)c2)cc1OCc1ccccc1` gave an IC50 with K562 [1] of 51000 nM.
For `C=CCOc1cc(COc2cc(OC)c(OC)c(OC)c2)ccc1OC`, the IC50 with K562 [1] was determined as 30000 nM.
In the experiment with P388, `COc1ccc(CC(O)c2cc(OC)c(OC)c(OC)c2)cc1O` (centres undefined) showed a half-inhibitory concentration (IC50) of 33 nM.
`COc1ccc(OCc2cc(OC)c(OC)c(OC)c2)cc1CO` returned an IC50 in the experiment with K562 [1] of 60000 nM.
Take `COc1ccc([C@@H](O)[C@H](O)c2cc(OC)c(OC)c(OC)c2)cc1O`: in the experiment on P388, inhibition was half-maximal at 19000 nM (IC50).
Consider `COc1ccc(COc2cc(OC)c(OC)c(OC)c2)cc1O`, for which the IC50 in the experiment with K562 [1] came to 20 nM; on Tubulin [5], 36000 nM; on Tubulin [6], 6600 nM. Also, the Activity is on record as 3.5 in the experiment on K562 [2], 82.5 with K562 [3] and 14 in the experiment on K562 [4].
Turning to `COc1ccc(Oc2cc(OC)c(OC)c(OC)c2)cc1O`, the IC50 worked out at 50 nM in the experiment with K562 [1], 36000 nM at Tubulin [5] and 16300 nM at Tubulin [6]. For the same molecule, the values for the Activity in the experiment with K562 [2], with K562 [3] and with K562 [4] were 4.3, 73.4 and 22.3, respectively.
Molecule `COc1ccc(Oc2cc(OC)c(OC)c(OC)c2)cc1` returned an IC50 in the experiment on K562 [1] of 380 nM.
In the experiment on K562 [1], `COc1ccc(COc2cc(OC)c(OC)c(OC)c2)cc1OCC(O)CO` (centres undefined) had an IC50 of 90000 nM.
Consider `COc1ccc(C#Cc2cc(OC)c(OC)c(OC)c2)cc1O`, for which 21000 nM corresponded to half-maximal inhibition in the experiment on K562 [1] (IC50).
`COc1ccc([C@H](O)[C@@H](O)c2cc(OC)c(OC)c(OC)c2)cc1O`: in the experiment with P388, the IC50 is 2000 nM.
Consider `COc1ccc(Nc2cc(OC)c(OC)c(OC)c2)cc1OCc1ccccc1`, for which 15000 nM corresponded to half-maximal inhibition in the experiment on K562 [1] (IC50).
Molecule `COc1ccc(/C=C\c2cc(OC)c(OC)c(OC)c2)cc1O` [COMBRETASTATIN A4] came in with an IC50 in the experiment with P388 of 160 nM.
On the same count and under the same terms, the result for `COc1ccc(/C=C/c2cc(OC)c(OC)c(OC)c2)cc1O` [E-COMBRETASTATIN A-4] reads 2.6 nM.
The same measure, in the same setting: the result for `COc1ccc(C(=O)c2cc(OC)c(OC)c(OC)c2)cc1O` [PHENSTATIN] reads 10 nM.
